Reference: ChEMBL document CHEMBL4152379, “Discovery of Pyrrolidine Sulfonamides as Selective and Orally Bioavailable Antagonists of Transient Receptor Potential Vanilloid-4 (TRPV4)” (J Med Chem, 2018)
Converted amounts (≈) assume the structure as drawn.

What was measured:
[1] = target: Transient receptor potential cation channel subfamily V member 4 (Homo sapiens, UniProt Q9HBA0); experiment: Antagonist activity at human TRPV4 expressed in BHK/AC9 or HEK MSR2 cells assessed as inhibition of GSK634775-induced Ca2+ flux pre-incubated for 10 mins before agonist addition by FLIPR assay
[2] = system: Rattus norvegicus; experiment: In vivo antagonist activity at TRPV4 in iv dosed Sprague-Dawley rat assessed as inhibition of GSK1016790A-induced increase in lung wet weight by measuring lung weight/body weight ratio in at 0.03 to 0.23 mg/kg, iv dosed via bolus dose followed by iv infusion at 0.6 to 5.1 ug/kg/min for 60 mins; assay type: functional, organism-based
Outline: (§1)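 Sprague-Dawley rats given an i.v. bolus loading dose, then a 60 min continuous i.v. infusion to reach steady-state plasma exposure. Challenged with GSK1016790A at 10 μg/kg/min by 10 min i.v. infusion. Mean arterial pressure and lung wet weight/body weight ratio recorded. Mean ± SEM; comparisons by ANOVA with Dunnett's or Bonferroni post hoc tests.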

[3] = system: Rattus norvegicus; experiment: In vivo antagonist activity at TRPV4 in iv dosed Sprague-Dawley rat assessed as inhibition of GSK1016790A-induced reduction in mean arterial pressure at 0.23 mg/kg, iv dosed via bolus dose followed by iv infusion at 5.1 ug/kg/min for 60 mins; assay type: functional
Outline: as §1

[4] = species on record: Rattus norvegicus; experiment: Unbound clearance in Sprague-Dawley rat; assay type: ADME, organism-based; settings: in vivo
[5] = Steady state plasma concentration in Sprague-Dawley rat at 0.23 mg/kg, iv dosed via bolus dose followed by iv infusion at 5.1 ug/kg/min for 60 mins; assay type: ADME, organism-based; settings: in vivo, 1 h
[6] = Steady state plasma concentration in Sprague-Dawley rat at 0.03 mg/kg, iv dosed via bolus dose followed by iv infusion at 0.6 ug/kg/min for 60 mins; assay type: ADME, organism-based; settings: in vivo, 1 h
[7] = Steady state plasma concentration in Sprague-Dawley rat at 0.08 mg/kg, iv dosed via bolus dose followed by iv infusion at 1.7 ug/kg/min for 60 mins; assay type: ADME, organism-based; settings: in vivo, 1 h
[8] = system: Rattus norvegicus; experiment: In vivo antagonist activity at TRPV4 in iv dosed Sprague-Dawley rat assessed as inhibition of GSK1016790A-induced increase in lung wet weight by measuring lung weight/body weight ratio in at 0.23 mg/kg, iv dosed via bolus dose followed by iv infusion at 5.1 ug/kg/min for 60 mins; assay type: functional
Outline: as §1

[9] = system: Rattus norvegicus; experiment: In vivo antagonist activity at TRPV4 in iv dosed Sprague-Dawley rat assessed as inhibition of GSK1016790A-induced reduction in mean arterial pressure at 0.03 to 0.23 mg/kg, iv dosed via bolus dose followed by iv infusion at 0.6 to 5.1 ug/kg/min for 60 mins; assay type: functional, organism-based
Outline: as §1

[10] = Aqueous solubility of the compound; assay type: physicochemical; settings: buffer
[11] = Clearance in iv dosed Sprague-Dawley rat; assay type: ADME, organism-based; settings: in vivo
Outline: (§2)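 Male Sprague-Dawley rats with femoral vein, femoral artery and gastric catheters; noncrossover design, 2 rats per route; cassette dosing of up to five compounds. i.v. target 1 mg/kg in 5% DMSO/20% Cavitron (pH 4), infused over 30 min. Oral gastric bolus target 2 mg/kg in 5% DMSO/6% Cavitron (pH 4). Plasma sampled to 24 h and measured by HPLC−MS/MS. Noncompartmental analysis; F from dose-normalized AUC(0−∞) relative to mean i.v. AUC.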

[12] = Fraction unbound in Sprague-Dawley rat plasma; assay type: ADME, cell-free
[13] = Lipophilicity, log D of the compound by chromatography; assay type: physicochemical
[14] = Oral bioavailability in Sprague-Dawley rat; assay type: ADME, organism-based; settings: in vivo
Outline: as §2

[15] = MRT in iv dosed Sprague-Dawley rat; assay type: ADME, organism-based; settings: in vivo
Outline: as §2

Transient receptor potential cation channel subfamily V member 4, sequence (Q9HBA0 whole entry, the tested form may be a part): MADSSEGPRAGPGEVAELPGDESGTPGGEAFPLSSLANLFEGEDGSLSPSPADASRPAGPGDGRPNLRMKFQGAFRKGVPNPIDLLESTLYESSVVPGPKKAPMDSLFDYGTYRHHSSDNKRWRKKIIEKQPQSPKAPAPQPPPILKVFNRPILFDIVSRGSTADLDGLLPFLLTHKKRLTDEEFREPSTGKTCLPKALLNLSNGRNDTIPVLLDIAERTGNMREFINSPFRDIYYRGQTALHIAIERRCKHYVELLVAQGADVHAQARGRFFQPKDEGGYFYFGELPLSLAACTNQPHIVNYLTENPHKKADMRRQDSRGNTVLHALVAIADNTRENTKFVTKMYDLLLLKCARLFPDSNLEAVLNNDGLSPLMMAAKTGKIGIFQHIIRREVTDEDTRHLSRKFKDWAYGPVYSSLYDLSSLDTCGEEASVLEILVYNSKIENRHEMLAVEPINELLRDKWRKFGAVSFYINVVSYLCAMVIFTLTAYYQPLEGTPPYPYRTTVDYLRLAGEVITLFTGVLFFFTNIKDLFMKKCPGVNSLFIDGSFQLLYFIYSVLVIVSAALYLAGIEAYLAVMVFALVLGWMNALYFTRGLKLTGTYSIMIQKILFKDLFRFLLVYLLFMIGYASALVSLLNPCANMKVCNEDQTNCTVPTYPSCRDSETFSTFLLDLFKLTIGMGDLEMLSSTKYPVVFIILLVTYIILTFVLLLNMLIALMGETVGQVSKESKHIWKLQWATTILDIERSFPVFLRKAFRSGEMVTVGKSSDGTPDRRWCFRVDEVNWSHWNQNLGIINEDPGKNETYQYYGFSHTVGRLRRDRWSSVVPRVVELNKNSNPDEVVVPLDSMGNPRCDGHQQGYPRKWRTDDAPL

In the case of N#Cc1ccc(OC[C@@]2(O)CN(S(=O)(=O)c3ccc(Cl)cc3Cl)C[C@@H]2O)cc1F (racemic), the IC50 [1] is reported as 150 nM.
N#Cc1ccc(OC2CCN(S(=O)(=O)c3ccc(Cl)cc3Cl)C2)cc1F (racemic) showed an IC50 [1] of 320 nM.
Work on N#Cc1ccc(OCC2(O)CN(S(=O)(=O)c3ccc(Cl)cc3Cl)C2)cc1F yielded an IC50 [1] of 50 nM.
For N#Cc1ccc(OCC2(O)CCN(S(=O)(=O)c3ccc(Cl)cc3Cl)C2)cc1F (racemic), the IC50 [1] was 150 nM.
Molecule N#Cc1ccc(O[C@H]2CN(S(=O)(=O)c3ccc(Cl)cc3Cl)C[C@]2(O)CO)cc1F (racemic) has an IC50 [1] of 100 nM.
Work on N#Cc1ccc(OCC2CCN(S(=O)(=O)c3ccc(Cl)cc3Cl)CC2)cc1F yielded an IC50 [1] of 6300 nM.
Molecule N#Cc1ccc(O[C@H]2CN(S(=O)(=O)c3ccc(Cl)cc3Cl)C[C@@]2(O)CO)cc1F (racemic) has an IC50 [1] of 4 nM.
For N#Cc1ccc(O[C@H]2CN(S(=O)(=O)c3ccc(Cl)cc3Cl)C[C@H]2O)cc1F (racemic), the IC50 [1] was 100 nM.
N#Cc1ccc(O[C@H]2CN(S(=O)(=O)c3ccc(Cl)cc3Cl)C[C@@H]2O)cc1F (racemic) showed an IC50 [1] of 40 nM.
With N#Cc1ccc(O[C@H]2CN(S(=O)(=O)c3ccc(C(F)(F)F)cc3C#N)C[C@@]2(O)CO)cc1F the inhibition [2] was “Dose-dependent effect”, the “inhibition (INH)” value [3] was 100% and the CL free [4] was 1400 mL/min/kg. The Cpss [5] was 90 nM, the Cpss [6] was 30 nM and the Cpss [7] was 40 nM. The IC50 [1] was 1 nM, the “inhibition (INH)” value [8] was 100% and the inhibition [9] was “Dose-dependent effect”. The solubility [10] was 90 µM (≈ 43.7 µg/mL), the clearance [11] was 82 mL/min/kg and the fraction unbound [12] was 0.049. The chromatographic logD [13] was 4.6, the bioavailability [14] was 72% and the MRT [15] was 0.8 h.
Molecule N#Cc1ccc(O[C@H]2CN(S(=O)(=O)c3ccc(Cl)cc3Cl)C[C@H]2CO)cc1F (racemic) has an IC50 [1] of 50 nM.
Work on N#Cc1ccc(OC[C@@H]2CN(S(=O)(=O)c3ccc(Cl)cc3Cl)C[C@H]2O)cc1F (racemic) yielded an IC50 [1] of 1000 nM.
For N#Cc1ccc(O[C@H]2CN(S(=O)(=O)c3ccc(Cl)cc3Cl)C[C@@H]2CO)cc1F (racemic), the IC50 [1] was 200 nM.
Molecule N#Cc1ccc(OC[C@H]2CN(S(=O)(=O)c3ccc(Cl)cc3Cl)C[C@H]2O)cc1F (racemic) has an IC50 [1] of 1500 nM.
With N#Cc1ccc(OCC2(O)CCN(S(=O)(=O)c3ccc(Cl)cc3Cl)CC2)cc1F the CL free [4] was 1461 mL/min/kg, the IC50 [1] was 130 nM and the solubility [10] was 7.5 µM (≈ 3.44 µg/mL). It also gave a clearance [11] of 19 mL/min/kg, a fraction unbound [12] of 0.013 and a chromatographic logD [13] of 6.3. For the same molecule, the bioavailability [14] was 56% and the MRT [15] was 1.5 h.
